Shown are actives, neighbours in structure and some others; about 2.6% of the full set was active somewhere.
Wnt act: Wnt/beta-catenin pathway activators, primary screen, cell-based, plate reader, single point. Wnt/beta-catenin reporter cell assay, activator. activation, % at 9.35 µM. actives 1.2% (n = 300,000); in the data active means activation above about 30%, passing the limit was not always enough
MITF act: activators of MITF-driven TRPM1 promoter reporter, primary screen, cell-based, SK-MEL-5, luciferase, single point. actives 0.75% (n = 300,000). SK-MEL-5 TRPM1-promoter luciferase, 24 h; % of positive control, neutral wells = 0. activation, % at 12.5 µM;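 active means mean activation of at least 80% with every replicate also reaching 80%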
Vif imaging: HIV Vif self-association inhibitors, primary screen, imaging, HEK293T, single point. inhibition, % at 7.49 µM. actives 0.35% (n = 340,000). HEK293T cells, Vif self-association by quenched fluorescence, 24 h. AID 602346, 2012; in the data active means inhibition above about 50%, passing the limit was not always enough
Xi reactivation: activators of inactive X chromosome reactivation, primary screen, imaging, XiGFP fibroblasts, GFP high-content imaging, set 2; activation, % at 7.58 µM; actives 0.055% (n = 360,000); XiGFP mouse fibroblasts, % GFP-positive cells imaging, 3 d; cells co-treated with 5-aza-dC sensitizer; scaled so ellipticine positive control = 100%;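 active means mean normalized replicate activation at least 10% and every replicate at or above 10%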
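System: 68-5-11 XiGFP fibroblast line; Timing: 3 days compound exposure; Compound dosing: one concentration, pinned; Benchmarks: positive control ellipticine, 6 µM final; Buffer or medium: DMEM containing 5-aza-dC.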
esBAF inh: Bmi1 luciferase reporter increase in mESCs, primary screen, esBAF inhibitor project, mouse ES cells, Bmi1 luciferase knock-in, single point. AID 602393, 2012. 24 h; 100% = twice the neutral-well signal. reporter increase, % at 12.5 µM. actives 2% (n = 350,000); in the data active means activation above about 40%;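 further: a rise in the Bmi1 reporter signal indicates esBAF inhibition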
Of the large screens only hits and unclear results are named; the others gave an inactive call.

CC1CCN(c2ccc3c(c2)S(=O)(=O)c2cccc(C(=O)NCc4cccc(F)c4)c2C3=O)CC1	none
Cc1nc(NC(=O)c2ccc(F)cc2)nc2cc3c(cc12)OCO3	none (no result: Wnt act, Vif imaging, Xi reactivation)
O=C(/C=C/c1ccccc1)NCCC1=CCCCC1	esBAF inh 71.2
CCc1cc(/C(Cc2ccc3ccccc3n2)=N\O)c(O)cc1O	esBAF inh 50.1 (no result: Xi reactivation)
COc1cc(NC(=O)c2cc3ccccc3o2)c(OC)cc1Br	none (no result: Wnt act, Xi reactivation)
CC(C)c1ccc(CN(C)C(=O)c2ccc(S(=O)(=O)NCc3ccco3)cc2)cc1	Wnt act 33.8 (no result: MITF act)
C[C@H]1CN([C@@H](C)CO)C(=O)Cc2cc(NC(=O)CCN3CCOCC3)ccc2O[C@@H]1CN(C)Cc1ccc(C(=O)Nc2ccccc2N)cc1	none (no result: Wnt act, MITF act, Vif imaging, esBAF inh)
COc1ccc(Nc2nc(N)c([N+](=O)[O-])c(N3CCCC3)n2)cc1	none
Cc1ccc(NC(=O)c2ccc(Cl)cc2Cl)cc1O	Wnt act 48 (no result: Xi reactivation, esBAF inh)
O=C(Nc1ccccc1)Nc1ccc(Br)c(Cl)c1	esBAF inh 75
C[C@@H]1CCCCO[C@H](CN(C)CC2CCCCC2)[C@@H](C)CN([C@H](C)CO)C(=O)c2cc(NC(=O)NC3CCCCC3)ccc2O1	none (no result: Wnt act, MITF act, Vif imaging)
Cc1c(C(=O)Nc2nccs2)oc2ccccc12	Wnt act 80, esBAF inh 70 (no result: MITF act, Vif imaging)
O=C(c1ccccn1)N1CC(=O)N2[C@H](C1)[C@@H](c1ccc(-c3cccc(F)c3)cc1)[C@@H]2CO	none (no result: Wnt act, MITF act, Vif imaging, esBAF inh)
CCCNC(=O)Nc1ccc2c(c1)OC[C@@H](C)N(C(=O)C1CCC1)C[C@@H](C)[C@@H](OC)CN(C)C2=O	none (no result: Wnt act, MITF act, Vif imaging)
CCCNC(=O)N1CC2(CCN(C(=O)c3cccnc3)CC2)c2c([nH]c3cc(OC)ccc23)[C@H]1CO	none (no result: Wnt act, MITF act, Vif imaging, esBAF inh)
CC(C)C#Cc1cnc2c(c1)C(=O)N([C@@H](C)CO)C[C@@H](C)[C@H](CN(C)C(=O)Cc1ccccn1)O2	none (no result: Wnt act, MITF act, Vif imaging)
CNC[C@@H]1Oc2ccc(NC(=O)C3CC3)cc2CC(=O)N([C@H](C)CO)C[C@@H]1C	none (no result: Wnt act, MITF act, Vif imaging)
CC(C)C#Cc1cnc2c(c1)C(=O)N([C@@H](C)CO)C[C@H](C)[C@@H](CN(C)C(=O)CCN1CCCCC1)O2	none (no result: Wnt act, MITF act, Vif imaging)
CCNC(=O)[C@@H]1[C@@H](CO)[C@@H]2Cn3c(cccc3=O)[C@@H]2N1CC1CCCCC1	none (no result: Wnt act, MITF act, Vif imaging)
c1csc(Cc2nc3ccccc3[nH]2)c1	esBAF inh 70.8 (no result: Xi reactivation)
CCOC(=O)c1cc(-c2ccccc2C)nn1Cc1cc(C)no1	esBAF inh 46
Cc1cc(Cn2nc(-c3ccccc3)cc2C(=O)NCc2cccs2)on1	none
C=CCc1ccc(OCCn2cccc2C=O)c(OC)c1	MITF act 93 (no result: Wnt act, Xi reactivation, esBAF inh)
CCOC(=O)C1(Cc2cccc(Cl)c2)CCCN(C(=O)CCOC)C1 (stereo not drawn)	none
NC(=O)NC(=O)COC(=O)c1ccc2noc(-c3ccccc3)c2c1	esBAF inh 68
Clc1cccc(-c2ccc3ncnc(NCc4cccs4)c3c2)c1	Wnt act 35.4
COc1cc(N2CCCC2)c(OC)cc1/C=C(/C#N)c1ccc(F)cc1	Vif imaging 63.1 (no result: Xi reactivation)
O=C1/C(=C/c2ccc(O)cc2)COc2ccccc21	Wnt act 31.0
COc1ccc(N=Nc2c(N)nn(C)c2N)cc1	esBAF inh 44
CCOC(=O)CSc1nc2cccnc2n1C	none
COC(=O)c1ccc(/C=C/c2ccc3cccc(OC(C)=O)c3n2)cc1	none (no result: Wnt act, esBAF inh)
O=C(/C=C/c1ccc(F)cc1)NCCC1=CCCCC1	Wnt act 65.0, esBAF inh 78.1 (no result: MITF act, Xi reactivation)
Cc1ccc(S(=O)(=O)N(C)CC(=O)Nc2cc(C)ccn2)cc1	Wnt act 38, esBAF inh 66
Cc1nc2ccc(NC(=O)CSc3ccccc3)cc2s1	Wnt act 50, MITF act 98, esBAF inh 54
CC(=O)c1cnc2cc(-c3ccccc3)nn2c1C	esBAF inh inconclusive (no result: Wnt act, Xi reactivation)
C[C@@H]1CN([C@H](C)CO)C(=O)c2cc(NC(=O)CCC(F)(F)F)ccc2O[C@@H](C)CCCCO[C@@H]1CN(C)C(=O)C1CCCCC1	none (no result: Wnt act, MITF act, Vif imaging)
COc1ccccc1NC(=O)COc1ccccc1C(=O)c1cnn(-c2ccccc2)c1	Wnt act 50 (no result: esBAF inh)
c1csc(-c2cn3ccc4ccccc4c3n2)c1	esBAF inh 72
C(=C\c1ccccc1)/CSc1ccccn1	Wnt act 54, MITF act 109 (no result: esBAF inh)
N/C(=N\OC(=O)Cc1ccccc1[N+](=O)[O-])c1cccc(Br)c1	Wnt act 37
O=C(NC1CCCC1)N1CC2(C1)[C@H](c1ccccc1)[C@@H](CO)N2S(=O)(=O)Cc1ccccc1	none (no result: Wnt act, MITF act, Vif imaging, esBAF inh)
O=C(Nc1ccc(Br)cc1)c1cc2ccccn2n1	Wnt act 53 (no result: esBAF inh)
O=C(Nc1ccc2c(c1)oc1ccccc12)c1ccncc1	Wnt act inconclusive (no result: MITF act, Xi reactivation)
COc1ccc(C)cc1NC(=O)CN1C(=O)C2CC=CCC2C1=O (stereo not drawn)	none
COCc1cn(CC[C@H]2CC[C@H](NC(=O)Nc3ccc(C(F)(F)F)cc3)[C@@H](CO)O2)nn1	none (no result: Wnt act, MITF act, Vif imaging)
COc1cccc(NC(=O)N(C)C[C@@H]2Oc3ncc(C4=CCCCC4)cc3C(=O)N([C@@H](C)CO)C[C@@H]2C)c1	none (no result: Wnt act, MITF act, Vif imaging)
CCOc1ccc(/C=N/NC(=O)Cn2ccnc2C)cc1	Wnt act 51.3 (no result: MITF act)
CC(=O)Nc1sc2c(c1-c1nc3ccccc3s1)CN(C(C)C)CC2	Wnt act 58
COc1ccc(Br)cc1/C=N/NC(=O)c1ccc(COc2ccc3c(c2)CCC3)o1	esBAF inh 56 (no result: Xi reactivation)
CCCCOC(=O)c1ccc(Nc2ccc([N+](=O)[O-])cn2)cc1	none (no result: esBAF inh)
CCCC(=O)N1CC2(C1)CN(C(=O)C1CCCC1)[C@H](CO)c1[nH]c3cc(OC)ccc3c12	none (no result: Wnt act, MITF act, Vif imaging, esBAF inh)
COC(=O)c1ccc(C(=O)Nc2ccc(F)cc2)cc1	esBAF inh 67
C[C@H](CO)N1C[C@H](C)[C@@H](CN(C)S(C)(=O)=O)Oc2c(NC(=O)NC3CCCCC3)cccc2C1=O	none (no result: Wnt act, MITF act, Vif imaging)
CCCC#Cc1cnc2c(c1)C(=O)N([C@H](C)CO)C[C@H](C)[C@@H](CN(C)C(=O)Cc1ccncc1)O2	none (no result: Wnt act, MITF act, Vif imaging)
Cc1ccc(SCc2cn3ccccc3n2)cc1	Wnt act 33, MITF act 96, Vif imaging inconclusive
CCCCCCCSc1nnc(-c2ccccc2N)c(=O)[nH]1	none
CC(C)C[C@@H](CSc1ccccc1)N1CCN(CC(C)C)CCC1=O	Wnt act 43, MITF act 103, esBAF inh 50
Fc1cccc(F)c1CSc1nc2ccccc2[nH]1	esBAF inh 42 (no result: Wnt act, Xi reactivation)
Cc1ccc(NC(=O)CS(=O)c2ccccc2N)c(C)c1 (stereo not drawn)	esBAF inh 50

Assay outcomes (PubChem)
